The record followed here is ChEMBL document CHEMBL4024793, “Development of Stem-Cell-Mobilizing Agents Targeting CXCR4 Receptor for Peripheral Blood Stem Cell Transplantation and Beyond” (J Med Chem, 2018).

In general, inhibition refers to the share of the control response that was lost under treatment. The half-life is how long it takes for the measured level to halve. High values mean slow decline, low ones rapid decline. For orientation: MTD means the highest dose tested that stayed within the study's limit of toxicity.

Active and inactive are the calls of the source. The rule behind the calls is not given here.

The target in data set [1] is Voltage-dependent N-type calcium channel subunit alpha-1B (Rattus norvegicus) (UniProt Q02294). The data set is described as follows: Displacement of [125I]omega-conotoxin GVIA from rat brain Cav2.2 at 10 uM after 30 mins by scintillation counting.
For data set [2], the system named is Rattus norvegicus. Briefly: Toxicity in Sprague-Dawley rat assessed as effect on lung weight at 50 mg/kg/day, sc administered for 14 days relative to control. In kind it is organism-based. To be noted: in vivo, 336 h. Summed up:
(§1)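 Non-GLP 14-day repeated-dose study in SD rats given 50 mg/kg/day SC. Major organs (liver, kidney, lung, heart) compared with vehicle for size, weight and colour. Blood analysed for hematological and biochemical parameters.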

Data set [3] is described as follows: Half life in C57BL/6 mouse at 6 mg/kg, sc measured up to 4 hrs post dose by LC-MS/MS analysis. To be noted: in vivo. In kind it is ADME, organism-based. Summed up:
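Male C57BL/6 mice (23.4–25.4 g), quarantined one week, non-fasted, n = 3; single SC dose of 6 mg/kg in 100% saline. Blood taken by cardiac puncture at 0, 0.03, 0.08, 0.25, 1, 1.5, 2 and 4 h and stored at -80 °C. Plasma analysed by LC–MS/MS; parameters from non-compartmental analysis; mean ± SD.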

The nature of data set [4]: Acute toxicity in sc dosed C57BL/6 mouse assessed as maximum tolerated dose by measuring mortality. In kind it is organism-based. To be noted: in vivo. Summed up:
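Male C57BL/6 or ICR mice (n = 3/group) dosed subcutaneously with escalating doses, low to high; MTD taken as highest dose giving zero mortality (0/3).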

Data set [5] deals with Rattus norvegicus. The data set is described as follows: Renal toxicity in Sprague-Dawley rat assessed as effect on kidney weight at 50 mg/kg/day, sc administered for 14 days relative to control. The following applies: in vivo, 336 h. In kind it is organism-based. Summed up:
as §1

In the next data set the test system is Mus musculus. The data set is described as follows: Induction hematopoietic stem cell mobilization in C57BL/6 mouse assessed as increase in CXCR4+ cells in blood at 50 mg/kg, sc measured after 2 hrs by APC-conjugated anti-CXCR4-staining based flow cytometry relative to vehicle control. In kind it is functional, organism-based. Summed up: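 Male C57BL/6 mice, 8–10 weeks old, given a single SC injection at escalating doses of 1, 6, 20, 35 and 50 mg/kg. Blood collected 2 h later and stained with antibodies including APC-anti-CXCR4. CXCR4⁺ cells counted by flow cytometry, at least 60,000 events per sample. n = 3 per group; mean ± SEM; t test against vehicle.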

Voltage-dependent N-type calcium channel subunit alpha-1B (Rattus norvegicus), sequence (Q02294 whole entry, looked up): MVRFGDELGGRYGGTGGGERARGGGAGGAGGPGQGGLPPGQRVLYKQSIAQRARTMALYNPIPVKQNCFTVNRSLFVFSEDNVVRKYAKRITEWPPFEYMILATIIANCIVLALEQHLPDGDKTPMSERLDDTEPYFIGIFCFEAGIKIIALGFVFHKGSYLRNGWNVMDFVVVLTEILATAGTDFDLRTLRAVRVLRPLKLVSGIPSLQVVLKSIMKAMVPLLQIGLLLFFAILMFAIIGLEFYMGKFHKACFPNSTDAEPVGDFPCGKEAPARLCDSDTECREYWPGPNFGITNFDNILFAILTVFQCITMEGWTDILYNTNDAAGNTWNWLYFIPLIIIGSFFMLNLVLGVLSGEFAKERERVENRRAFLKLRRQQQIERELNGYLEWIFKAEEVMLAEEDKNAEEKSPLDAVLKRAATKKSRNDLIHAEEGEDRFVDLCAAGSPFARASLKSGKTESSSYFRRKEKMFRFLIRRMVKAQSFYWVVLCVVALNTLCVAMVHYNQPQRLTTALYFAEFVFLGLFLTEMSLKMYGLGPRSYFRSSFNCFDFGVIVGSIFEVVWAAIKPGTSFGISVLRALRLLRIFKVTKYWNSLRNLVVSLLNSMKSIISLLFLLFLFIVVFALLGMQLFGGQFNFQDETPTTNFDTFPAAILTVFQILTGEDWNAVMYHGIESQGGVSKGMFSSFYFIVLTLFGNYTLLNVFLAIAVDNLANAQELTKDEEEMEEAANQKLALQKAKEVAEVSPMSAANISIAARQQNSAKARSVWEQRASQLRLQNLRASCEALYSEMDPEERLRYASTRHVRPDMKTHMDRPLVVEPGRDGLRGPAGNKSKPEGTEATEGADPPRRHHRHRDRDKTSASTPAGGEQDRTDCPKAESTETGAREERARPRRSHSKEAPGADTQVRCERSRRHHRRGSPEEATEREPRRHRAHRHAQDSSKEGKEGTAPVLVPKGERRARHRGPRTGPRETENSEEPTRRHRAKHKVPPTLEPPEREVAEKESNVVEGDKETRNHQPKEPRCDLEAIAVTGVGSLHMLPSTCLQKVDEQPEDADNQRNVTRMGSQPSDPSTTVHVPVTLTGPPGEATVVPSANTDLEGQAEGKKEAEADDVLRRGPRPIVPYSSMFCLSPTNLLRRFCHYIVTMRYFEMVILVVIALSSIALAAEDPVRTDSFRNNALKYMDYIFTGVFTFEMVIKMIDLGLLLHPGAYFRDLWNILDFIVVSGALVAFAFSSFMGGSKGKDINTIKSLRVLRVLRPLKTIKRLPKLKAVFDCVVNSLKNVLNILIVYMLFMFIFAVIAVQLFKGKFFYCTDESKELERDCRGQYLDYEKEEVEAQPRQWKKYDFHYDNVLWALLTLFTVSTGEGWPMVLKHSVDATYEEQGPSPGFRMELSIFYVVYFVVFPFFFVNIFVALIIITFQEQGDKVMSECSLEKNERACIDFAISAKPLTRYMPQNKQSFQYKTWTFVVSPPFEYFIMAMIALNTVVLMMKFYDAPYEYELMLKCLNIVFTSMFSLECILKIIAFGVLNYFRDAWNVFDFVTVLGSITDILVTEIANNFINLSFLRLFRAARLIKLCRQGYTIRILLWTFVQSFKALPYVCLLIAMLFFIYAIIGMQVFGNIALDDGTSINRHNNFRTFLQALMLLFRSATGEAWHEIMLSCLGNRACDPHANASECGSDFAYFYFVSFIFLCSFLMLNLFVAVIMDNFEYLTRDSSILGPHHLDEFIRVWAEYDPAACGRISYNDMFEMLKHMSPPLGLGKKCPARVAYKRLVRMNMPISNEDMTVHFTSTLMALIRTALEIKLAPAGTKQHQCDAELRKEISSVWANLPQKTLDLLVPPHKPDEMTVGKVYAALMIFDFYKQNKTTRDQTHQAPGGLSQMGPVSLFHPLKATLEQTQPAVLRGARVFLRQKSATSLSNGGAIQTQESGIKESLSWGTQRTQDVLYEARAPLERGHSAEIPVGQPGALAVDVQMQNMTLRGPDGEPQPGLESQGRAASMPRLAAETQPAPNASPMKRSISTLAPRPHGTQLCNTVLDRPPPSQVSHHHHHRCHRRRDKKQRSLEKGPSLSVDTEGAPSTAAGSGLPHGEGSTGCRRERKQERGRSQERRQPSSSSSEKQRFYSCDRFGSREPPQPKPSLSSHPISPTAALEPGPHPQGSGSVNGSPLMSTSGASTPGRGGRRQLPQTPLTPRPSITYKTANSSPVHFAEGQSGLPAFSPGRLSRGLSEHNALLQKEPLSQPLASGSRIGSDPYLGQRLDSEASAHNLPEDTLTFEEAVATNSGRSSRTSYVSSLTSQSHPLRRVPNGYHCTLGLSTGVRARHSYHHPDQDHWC

On to `Cc1cc(NC2CCN(C(=O)CCNCC(=O)O)CC2)nc(NCc2cn(CCCNCCCNC3CCCCC3)nn2)n1`, for which, in data set [1], the inhibition amounted to 73%. Further, the Activity entry in the data set with Rattus norvegicus [2] and in the data set on Rattus norvegicus [5] was “Non-Toxic” in each case. The compound further had a half-life in data set [3] of 30 min. Also, the MTD in data set [4] worked out at 75 mg/kg. In addition, in the data set with Mus musculus, the outcome was inactive.
